In ChEMBL document CHEMBL1140296, “Anilinodialkoxyquinazolines: screening epidermal growth factor receptor tyrosine kinase inhibitors for potential tumor imaging probes” (J Med Chem, 2005):

Legend:
[1] = biological target: T1, Epidermal growth factor receptor (Homo sapiens, UniProt P00533); assay: Inhibition of human EGFR tyrosine kinase phosphorylation expressed in mouse BaF3 cells; type: functional, cell-based
[2] = biological target: T1, Epidermal growth factor receptor; assay: Displacement of [125I]4-(3-iodoanilino)-6,7-dimethoxyquinazoline from EGFR tyrosine kinase in human A431 cell membranes; parameters: species or system A-431
[3] = Lipophilicity, log P of the compound; type: physicochemical; settings: octanol/water
In short: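 Log Po/w estimated by reversed-phase HPLC on a C8 column. Mobile phases were methanol with 0.25% 1-octanol and octanol-saturated water with 0.02 M MOPS and 0.15% n-decylamine, pH 7.4, at 1 mL/min. Uracil served as void marker. log k′w was obtained by linear extrapolation of retention over 60–85% methanol.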

[4] = biological target: Receptor tyrosine-protein kinase erbB-4 (Homo sapiens, UniProt Q15303); assay: Inhibition of human ErbB4 tyrosine kinase phosphorylation expressed in human CEM/4 cells; type: functional, cell-based
In short: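 CEM cells expressing ErbB4, grown in RPMI with 10% heat-inactivated FBS and G418, then serum-starved 24 h at 37 °C. About 10^7 cells/mL given inhibitor at three to five concentrations for 2 h at 37 °C, chilled 20 min, then stimulated with NRG1β 100 ng/mL final for 7 min on ice. Lysate glycoproteins captured on ConA. Phosphotyrosine read by 4G10 immunoblot. IC50 read against DMSO standard curve.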

[5] = biological target: Receptor tyrosine-protein kinase erbB-2 (Homo sapiens, UniProt P04626); assay: Inhibition of human ErbB2 tyrosine kinase phosphorylation expressed in mouse BaF3 cells; type: functional, cell-based
Receptor tyrosine-protein kinase erbB-2, sequence (P04626 whole entry): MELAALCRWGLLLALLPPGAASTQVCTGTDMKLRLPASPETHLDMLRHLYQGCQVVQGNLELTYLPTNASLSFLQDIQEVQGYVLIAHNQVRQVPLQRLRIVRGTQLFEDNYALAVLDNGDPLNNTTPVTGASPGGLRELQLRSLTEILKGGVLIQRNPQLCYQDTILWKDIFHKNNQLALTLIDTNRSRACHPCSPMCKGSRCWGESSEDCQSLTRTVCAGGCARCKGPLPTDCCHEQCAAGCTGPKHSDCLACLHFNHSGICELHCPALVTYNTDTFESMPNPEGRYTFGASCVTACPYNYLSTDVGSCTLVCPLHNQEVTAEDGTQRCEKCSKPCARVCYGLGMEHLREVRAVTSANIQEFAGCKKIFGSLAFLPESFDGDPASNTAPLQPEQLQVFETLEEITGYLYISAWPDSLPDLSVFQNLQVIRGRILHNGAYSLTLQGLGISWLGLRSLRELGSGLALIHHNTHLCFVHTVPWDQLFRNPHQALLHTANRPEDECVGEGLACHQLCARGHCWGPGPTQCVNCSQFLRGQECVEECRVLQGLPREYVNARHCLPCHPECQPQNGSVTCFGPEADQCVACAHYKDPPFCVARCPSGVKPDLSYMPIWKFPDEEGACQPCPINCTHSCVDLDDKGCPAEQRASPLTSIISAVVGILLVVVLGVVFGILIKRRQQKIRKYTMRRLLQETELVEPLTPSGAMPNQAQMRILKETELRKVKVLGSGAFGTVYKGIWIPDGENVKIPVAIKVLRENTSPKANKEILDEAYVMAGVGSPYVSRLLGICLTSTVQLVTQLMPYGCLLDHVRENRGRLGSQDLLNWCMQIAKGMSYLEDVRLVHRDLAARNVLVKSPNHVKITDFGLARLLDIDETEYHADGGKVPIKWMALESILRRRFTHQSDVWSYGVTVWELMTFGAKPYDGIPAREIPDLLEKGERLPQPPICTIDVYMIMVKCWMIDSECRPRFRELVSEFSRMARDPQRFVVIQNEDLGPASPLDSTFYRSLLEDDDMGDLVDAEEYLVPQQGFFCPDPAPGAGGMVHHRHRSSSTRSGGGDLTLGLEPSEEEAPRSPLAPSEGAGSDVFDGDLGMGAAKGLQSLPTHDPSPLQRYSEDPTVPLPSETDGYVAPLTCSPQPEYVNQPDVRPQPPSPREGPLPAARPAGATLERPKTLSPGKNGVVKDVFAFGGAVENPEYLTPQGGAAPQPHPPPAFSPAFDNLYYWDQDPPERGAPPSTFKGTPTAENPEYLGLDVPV

T1 sequence (P00533 whole entry): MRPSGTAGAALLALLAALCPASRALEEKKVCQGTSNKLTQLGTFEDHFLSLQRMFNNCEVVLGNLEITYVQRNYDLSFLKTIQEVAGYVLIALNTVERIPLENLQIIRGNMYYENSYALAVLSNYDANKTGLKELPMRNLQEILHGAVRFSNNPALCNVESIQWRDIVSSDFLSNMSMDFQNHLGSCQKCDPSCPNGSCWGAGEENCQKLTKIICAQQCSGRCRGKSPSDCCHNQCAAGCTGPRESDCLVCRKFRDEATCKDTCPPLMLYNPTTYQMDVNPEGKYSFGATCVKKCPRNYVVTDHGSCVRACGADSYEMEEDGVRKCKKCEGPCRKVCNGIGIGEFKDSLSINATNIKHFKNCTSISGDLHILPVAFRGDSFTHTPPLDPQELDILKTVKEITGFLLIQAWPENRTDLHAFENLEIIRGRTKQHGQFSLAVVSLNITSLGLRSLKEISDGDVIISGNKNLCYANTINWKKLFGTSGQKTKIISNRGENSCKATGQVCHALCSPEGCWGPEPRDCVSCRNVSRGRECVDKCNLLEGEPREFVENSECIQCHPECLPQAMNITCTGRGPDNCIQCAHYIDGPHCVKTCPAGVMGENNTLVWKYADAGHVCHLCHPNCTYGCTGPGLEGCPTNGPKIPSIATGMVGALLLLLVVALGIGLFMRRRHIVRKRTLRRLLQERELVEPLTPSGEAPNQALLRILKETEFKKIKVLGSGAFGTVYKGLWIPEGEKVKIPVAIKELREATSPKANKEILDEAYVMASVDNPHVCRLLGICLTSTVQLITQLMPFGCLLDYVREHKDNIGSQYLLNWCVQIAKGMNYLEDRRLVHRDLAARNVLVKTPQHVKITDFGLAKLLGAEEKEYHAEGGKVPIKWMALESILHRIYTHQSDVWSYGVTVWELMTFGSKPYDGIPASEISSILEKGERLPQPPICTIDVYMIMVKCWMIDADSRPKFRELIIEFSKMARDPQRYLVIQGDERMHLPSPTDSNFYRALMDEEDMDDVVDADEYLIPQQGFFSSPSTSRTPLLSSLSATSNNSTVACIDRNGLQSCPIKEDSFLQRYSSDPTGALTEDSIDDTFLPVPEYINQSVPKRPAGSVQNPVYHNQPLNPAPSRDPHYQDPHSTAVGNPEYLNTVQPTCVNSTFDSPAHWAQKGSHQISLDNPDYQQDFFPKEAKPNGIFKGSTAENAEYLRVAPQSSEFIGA
Receptor tyrosine-protein kinase erbB-4, sequence (Q15303 whole entry): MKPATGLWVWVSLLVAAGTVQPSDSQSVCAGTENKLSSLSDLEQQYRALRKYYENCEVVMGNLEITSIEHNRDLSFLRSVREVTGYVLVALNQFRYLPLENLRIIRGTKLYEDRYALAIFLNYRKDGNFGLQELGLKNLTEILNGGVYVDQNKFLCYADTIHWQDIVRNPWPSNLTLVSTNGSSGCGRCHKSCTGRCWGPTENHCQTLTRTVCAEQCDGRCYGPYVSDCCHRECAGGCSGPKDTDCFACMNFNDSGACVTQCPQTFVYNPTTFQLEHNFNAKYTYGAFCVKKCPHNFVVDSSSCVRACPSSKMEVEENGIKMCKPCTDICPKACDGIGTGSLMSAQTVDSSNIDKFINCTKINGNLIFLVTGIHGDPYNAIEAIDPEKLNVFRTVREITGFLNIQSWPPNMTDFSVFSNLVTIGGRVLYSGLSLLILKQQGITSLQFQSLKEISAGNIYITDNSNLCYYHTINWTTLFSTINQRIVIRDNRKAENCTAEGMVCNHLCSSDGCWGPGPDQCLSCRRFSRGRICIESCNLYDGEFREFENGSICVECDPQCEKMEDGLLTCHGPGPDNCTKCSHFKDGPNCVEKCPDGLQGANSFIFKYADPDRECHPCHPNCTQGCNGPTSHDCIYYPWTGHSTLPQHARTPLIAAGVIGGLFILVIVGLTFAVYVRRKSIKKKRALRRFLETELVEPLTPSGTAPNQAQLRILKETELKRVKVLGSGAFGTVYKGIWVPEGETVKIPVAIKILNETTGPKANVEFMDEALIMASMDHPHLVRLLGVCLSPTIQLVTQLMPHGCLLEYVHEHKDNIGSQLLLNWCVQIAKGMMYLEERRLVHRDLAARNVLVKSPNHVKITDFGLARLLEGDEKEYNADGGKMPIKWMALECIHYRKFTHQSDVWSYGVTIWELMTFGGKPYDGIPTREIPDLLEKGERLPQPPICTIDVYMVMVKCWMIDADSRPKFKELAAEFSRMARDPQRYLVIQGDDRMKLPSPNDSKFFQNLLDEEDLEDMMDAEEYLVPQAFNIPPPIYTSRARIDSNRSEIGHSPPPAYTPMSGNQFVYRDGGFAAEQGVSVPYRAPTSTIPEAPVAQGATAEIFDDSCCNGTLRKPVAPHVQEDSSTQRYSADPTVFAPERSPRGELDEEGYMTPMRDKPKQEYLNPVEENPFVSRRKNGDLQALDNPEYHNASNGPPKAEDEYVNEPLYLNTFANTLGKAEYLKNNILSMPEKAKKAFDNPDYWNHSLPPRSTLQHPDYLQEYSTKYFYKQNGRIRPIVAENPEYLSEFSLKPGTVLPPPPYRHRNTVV

Compound | IC50 [1] [nM] | IC50 [2] [nM] | logP [3] | IC50 [4] [nM] | IC50 [5] [nM]
COc1cc2ncnc(Nc3ccccc3F)c2cc1OC | 12.8 | 32.2 | 2.2 |  | 
COc1cc2ncnc(Nc3cccc(Cl)c3)c2cc1OC |  |  | 3.51 |  | 
COc1cc2ncnc(Nc3ccc(F)cc3)c2cc1OC | 19.1 | 51 | 2.87 |  | 
CCOc1cc2ncnc(Nc3cccc(I)c3)c2cc1OCC | 4.6 | 0.64 | 4.62 | 59 | 69
COc1cc2ncnc(Nc3cc(F)cc(C(F)(F)F)c3)c2cc1OC | 19.1 | 20 | 4.66 |  | 
CCOc1cc2ncnc(Nc3cc(F)cc(C(F)(F)F)c3)c2cc1OCC | > 50 | 8.95 | 5.49 |  | 
CCOc1cc2ncnc(Nc3ccccc3F)c2cc1OCC | 15.8 | 9.31 | 3.02 |  | 
CCOc1cc2ncnc(NCc3ccc(F)cc3)c2cc1OCC | 6.6 | 17 | 3.78 | > 100 | 231
CCOc1cc2ncnc(Nc3cccc(F)c3)c2cc1OCC | 6.5 | 8.17 | 3.71 |  | 
COc1cc2ncnc(Nc3cccc(F)c3)c2cc1OC |  |  | 2.96 |  | 
COc1cc2ncnc(Nc3cccc(Br)c3)c2cc1OC |  |  | 3.49 | 49 | 
CCOc1cc2ncnc(Nc3cccc(Cl)c3)c2cc1OCC | 1.2 | 0.38 | 4.31 |  | 
CCOc1cc2ncnc(Nc3cccc(Br)c3)c2cc1OCC | 3.2 | 0.41 | 4.4 | 50 | 215
COc1cc2ncnc(NCc3ccc(F)cc3)c2cc1OC |  |  | 3.02 |  | 
CCOc1cc2ncnc(Nc3ccc(F)cc3)c2cc1OCC | 23.1 | 16 | 3.73 |  | 
COc1cc2ncnc(Nc3cccc(I)c3)c2cc1OC | 6.4 | 1.05 | 3.65 |  | 
